Laboratory results from ChEMBL document CHEMBL4609990, “Design and synthesis of cyanamides as potent and selective N-acylethanolamine acid amidase inhibitors” (Bioorg Med Chem, 2020).
Blank lines part the entries; values can stand above or below the compound they belong to.

Tests used:
[1] = target: T1, N-acylethanolamine-hydrolyzing acid amidase (Homo sapiens, UniProt Q02083); assay: Inhibition of activated human NAAA using fluorogenic PAMCA and N-4-methylcoumarin as substrate incubated for 90 mins by fluorescence based assay
T1 sequence (Q02083 whole entry): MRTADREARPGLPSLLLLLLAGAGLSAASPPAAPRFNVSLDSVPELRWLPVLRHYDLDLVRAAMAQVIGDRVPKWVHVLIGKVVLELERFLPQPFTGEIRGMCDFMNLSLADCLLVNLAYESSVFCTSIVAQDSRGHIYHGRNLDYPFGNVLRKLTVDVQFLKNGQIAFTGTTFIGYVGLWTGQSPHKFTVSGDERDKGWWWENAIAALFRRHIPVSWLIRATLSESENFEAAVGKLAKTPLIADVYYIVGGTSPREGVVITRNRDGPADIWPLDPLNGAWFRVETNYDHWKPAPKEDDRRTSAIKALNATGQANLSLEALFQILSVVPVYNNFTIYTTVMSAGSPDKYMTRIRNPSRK
Summary of the method: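 Purified activated hNAAA (final 0.25 µg/mL) in 100 mM citrate-phosphate pH 4.5, 3 mM DTT, 0.1% Triton X-100, 0.05% BSA, 150 mM NaCl; compound in DMSO preincubated 90 min at room temperature. PAMCA added (final 5 µM), reaction at 37 °C for 90 min, fluorescence ex 360/em 460 nm read every 10 min. RFU converted to AMC via AMC standard curve. IC50 from eight concentrations, triplicate.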

[2] = target: T2, N-acylethanolamine-hydrolyzing acid amidase (Homo sapiens) (UniProt Q02083); assay: Irreversible inhibition of activated human NAAA assessed as ratio of Kinact/Ki using fluorogenic PAMCA and N-4-methylcoumarin as substrate
T2 sequence (whole entry): T1 sequence (Q02083 whole entry)

[3] = target: T3, Cathepsin K (Homo sapiens, UniProt P43235); assay: Inhibition of recombinant human Cathepsin K using Z-Phe-Arg-AMC as substrate preincubated with enzyme for 120 mins followed by substrate addition by fluorimetry analysis
T3 sequence (P43235 whole entry): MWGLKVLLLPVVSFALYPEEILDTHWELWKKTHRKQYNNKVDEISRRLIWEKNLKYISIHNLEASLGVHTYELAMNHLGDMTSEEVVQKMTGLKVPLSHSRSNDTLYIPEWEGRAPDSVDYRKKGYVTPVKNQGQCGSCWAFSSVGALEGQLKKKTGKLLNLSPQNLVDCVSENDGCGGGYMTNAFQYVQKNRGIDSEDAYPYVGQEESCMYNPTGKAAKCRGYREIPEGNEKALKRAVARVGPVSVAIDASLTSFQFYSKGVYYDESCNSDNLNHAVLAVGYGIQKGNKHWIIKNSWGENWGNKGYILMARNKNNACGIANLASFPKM

[4] = Half life in human liver microsomes at 1 uM in presence of NADPH by LC-MS/MS; settings: liver microsomes
[5] = Half life in rat liver microsomes at 1 uM in presence of NADPH by LC-MS/MS; settings: liver microsomes
[6] = target: T4, Fatty-acid amide hydrolase 1 (Homo sapiens) (UniProt O00519); assay: Inhibition of recombinant human FAAH expressed in Escherichia coli at 1 uM using fluorogenic AAMCA as substrate by fluorimetric assay relative to control
T4 sequence (whole entry): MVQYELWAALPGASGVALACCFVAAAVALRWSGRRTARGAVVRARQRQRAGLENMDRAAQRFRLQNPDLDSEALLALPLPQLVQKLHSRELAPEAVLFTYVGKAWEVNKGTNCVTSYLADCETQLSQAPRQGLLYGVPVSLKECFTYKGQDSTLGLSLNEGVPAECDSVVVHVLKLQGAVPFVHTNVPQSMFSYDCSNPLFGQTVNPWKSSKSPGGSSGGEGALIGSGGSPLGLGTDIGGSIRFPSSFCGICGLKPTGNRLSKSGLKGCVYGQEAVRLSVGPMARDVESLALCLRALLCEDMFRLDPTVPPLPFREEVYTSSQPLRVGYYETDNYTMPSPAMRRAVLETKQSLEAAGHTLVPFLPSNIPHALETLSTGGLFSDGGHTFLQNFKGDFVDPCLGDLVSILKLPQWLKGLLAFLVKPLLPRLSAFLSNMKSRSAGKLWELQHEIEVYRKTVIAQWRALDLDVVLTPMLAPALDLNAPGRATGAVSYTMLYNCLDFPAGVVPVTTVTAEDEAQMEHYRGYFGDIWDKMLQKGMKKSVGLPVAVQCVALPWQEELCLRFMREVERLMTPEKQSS
Summary of the method: (§1)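 Human recombinant FAAH expressed in E. coli and purified; fluorometric assay with arachidonoyl 7-amino-4-methylcoumarin amide (AAMCA) as substrate; IC50 by curve fitting, or percent inhibition at 1 µM.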

[7] = target: T5, Monoglyceride lipase (Homo sapiens) (UniProt Q99685); assay: Inhibition of recombinant human hexaHis-tagged MGL expressed in Escherichia coli BL21 (DE3) at 1 uM using fluorogenic AHMMCE as substrate preincubated for 1 hr followed by substrate addition by fluorimetric assay relative to control
T5 sequence (whole entry): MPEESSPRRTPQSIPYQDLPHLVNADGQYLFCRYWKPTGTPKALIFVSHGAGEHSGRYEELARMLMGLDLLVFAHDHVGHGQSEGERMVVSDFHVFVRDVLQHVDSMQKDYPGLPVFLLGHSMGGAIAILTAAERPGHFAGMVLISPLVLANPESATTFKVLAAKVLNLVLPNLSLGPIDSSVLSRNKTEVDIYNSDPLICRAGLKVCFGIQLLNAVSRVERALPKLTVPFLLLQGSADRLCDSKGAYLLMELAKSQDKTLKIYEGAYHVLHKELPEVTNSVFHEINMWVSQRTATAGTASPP
Summary of the method: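 Human recombinant MGL expressed in E. coli and purified; fluorometric assay using arachidonoyl 7-hydroxy-6-methoxy-4-methylcoumarin ester (AHMMCE) as substrate; IC50 by curve fitting, or percent inhibition at 1 µM.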

[8] = Half life in human plasma by HPLC analysis
[9] = target: T6, Fatty-acid amide hydrolase 1 (Homo sapiens, UniProt O00519); assay: Inhibition of recombinant human FAAH expressed in Escherichia coli using fluorogenic AAMCA as substrate by fluorimetric assay; summary of the method: as §1
T6 sequence (O00519 whole entry): T4 sequence (whole entry)

[10] = species on record: Homo sapiens; assay: Selectivity index, ratio of IC50 for human hexaHis-tagged MGL expressed in Escherichia coli BL21 (DE3) using fluorogenic AHMMCE as substrate preincubated for 1 hr followed by substrate addition by fluorimetric assay to IC50 human NAAA using fluorogenic PAMCA and N-4-methylcoumarin as substrate incubated for 90 mins by fluorescence based assay
[11] = species on record: Homo sapiens; assay: Selectivity index, ratio of IC50 for full length human ABHD6 using AHMMCE as substrate preincubated for 1 hr followed by substrate addition by fluorimetric assay to IC50 human NAAA using fluorogenic PAMCA and N-4-methylcoumarin as substrate incubated for 90 mins by fluorescence based assay
[12] = species on record: Homo sapiens; assay: Selectivity index, ratio of IC50 for human Cathepsin K using […] as substrate preincubated with enzyme for 90 mins followed by substrate addition by fluorimetry analysis to IC50 human NAAA using fluorogenic PAMCA and N-4-methylcoumarin as substrate incubated for 90 mins by fluorescence based assay
[13] = target: T1, N-acylethanolamine-hydrolyzing acid amidase; assay: Inhibition of NAAA (unknown origin)

SMILES: N#CN1CC(CNS(=O)(=O)c2ccccc2)C1
IC50 [3]: 50 nM

SMILES: COc1cccc(-c2ccc(C(OC3CN(C#N)C3)c3ccccc3)cc2)c1 (stereo unspecified)
IC50 [1]: 11.6 nM

SMILES: N#CN1CC(Oc2ccc(-c3ccccc3)cc2)C1
IC50 [1]: 29 nM

SMILES: N#CN1CC(COCc2ccc(-c3ccccc3)cc2)C1
IC50 [1]: 3.4 nM | Ratio [2]: 3.04 ×10⁶ /M/s

SMILES: Cn1nccc1-c1ccc(C(OC2CN(C#N)C2)c2ccccc2)cc1 (stereo unspecified)
IC50 [1]: 74.7 nM

SMILES: COc1ccc(-c2cc(Oc3ccccc3)ccc2COC2CN(C#N)C2)cc1
IC50 [1]: 5.7 nM

SMILES: COc1ncccc1-c1ccc(COC2CN(C#N)C2)cc1
IC50 [1]: 5.8 nM

SMILES: COc1cccc(OC)c1-c1ccc(COC2CN(C#N)C2)cc1
IC50 [1]: 67.5 nM

SMILES: CN(Cc1ccc(-c2ccccc2)cc1)C1CN(C#N)C1
half-life at 1 µM [4]: 0.188 h | IC50 [1]: 20.8 nM

SMILES: N#CN1CC(OCc2ccc(-c3ccc4c(c3)OCO4)cc2)(c2ccccc2)C1
IC50 [1]: 9.2 nM | inhibition [6]: 99% | inhibition [7]: 59%

SMILES: C[C@H]1[C@H](NC(=O)OCCCCC2CCCCC2)C(=O)N1c1cccc(S(C)(=O)=O)c1
IC50 [13]: 6 nM

SMILES: N#CN1CC[C@@H](OCc2ccc(-c3ccccc3)cc2)C1
IC50 [1]: 26.4 nM

The remaining compounds from weak to strong by IC50 [1], led by results:

IC50 [1]: 3.2 nM | Ratio IC50 [10]: > 100 | Ratio IC50 [11]: > 100 | inhibition [7]: 19% | half-life [8]: 3.68 h | Ratio IC50 [12]: > 100 | IC50 [9]: 17.8 nM
SMILES: COc1cccc(-c2ccc(S(=O)(=O)NC3(C)CN(C#N)C3)cc2)c1

IC50 [1]: 2.8 nM
SMILES: COc1cccc(-c2ccc(COC3CN(C#N)C3)c(OC)c2)c1

IC50 [1]: 2.5 nM
SMILES: N#Cc1ccc(-c2cc(Oc3ccccc3)ccc2COC2CN(C#N)C2)cc1

half-life at 1 µM [4]: 0.113 h | IC50 [1]: 1.6 nM | Ratio [2]: 2.74 ×10⁶ /M/s | half-life at 1 µM [5]: 8.9 min
SMILES: N#CN1CC(OCc2ccc(-c3ccc(C(F)(F)F)cc3)cc2)C1

IC50 [1]: 1.58 nM | inhibition [6]: 23% | inhibition [7]: 11% | half-life [8]: 15 h
SMILES: COc1cccc(-c2ccc(C(=O)NC3(C)CN(C#N)C3)cc2)c1

IC50 [1]: 1.4 nM
SMILES: N#CN1CC(OCc2ccc(-c3cccc(OCc4ccccc4)c3)cc2)C1

IC50 [1]: 0.88 nM | Ratio [2]: 8.4 ×10⁶ /M/s
SMILES: COc1cccc(-c2ccc(COC3CN(C#N)C3)cc2)c1OC

IC50 [1]: 0.85 nM | Ratio [2]: 1.4 ×10⁶ /M/s
SMILES: COc1cccc(-c2ccc(COC3CN(C#N)C3)c(C(F)(F)F)c2)c1

IC50 [1]: 0.35 nM | half-life [8]: 2.12 h | IC50 [9]: 1 nM
SMILES: COc1ccc(-c2ccc(COC3(C4CC4)CN(C#N)C3)c(F)c2)cc1F
